Results reported in article PMC8682075 (Biochimie, 2020).
Like-named read-outs stand apart in the source and are kept apart here.

Tests used:
MMUT WT = target: T1, MMUT WT (Homo sapiens, UniProt P22033); experiment: Activity screen; assay type: biochemical; conditions: cobamide 1 μM, MMUT WT 0.01 μM, 30 minutes
T1 sequence (P22033 33-750): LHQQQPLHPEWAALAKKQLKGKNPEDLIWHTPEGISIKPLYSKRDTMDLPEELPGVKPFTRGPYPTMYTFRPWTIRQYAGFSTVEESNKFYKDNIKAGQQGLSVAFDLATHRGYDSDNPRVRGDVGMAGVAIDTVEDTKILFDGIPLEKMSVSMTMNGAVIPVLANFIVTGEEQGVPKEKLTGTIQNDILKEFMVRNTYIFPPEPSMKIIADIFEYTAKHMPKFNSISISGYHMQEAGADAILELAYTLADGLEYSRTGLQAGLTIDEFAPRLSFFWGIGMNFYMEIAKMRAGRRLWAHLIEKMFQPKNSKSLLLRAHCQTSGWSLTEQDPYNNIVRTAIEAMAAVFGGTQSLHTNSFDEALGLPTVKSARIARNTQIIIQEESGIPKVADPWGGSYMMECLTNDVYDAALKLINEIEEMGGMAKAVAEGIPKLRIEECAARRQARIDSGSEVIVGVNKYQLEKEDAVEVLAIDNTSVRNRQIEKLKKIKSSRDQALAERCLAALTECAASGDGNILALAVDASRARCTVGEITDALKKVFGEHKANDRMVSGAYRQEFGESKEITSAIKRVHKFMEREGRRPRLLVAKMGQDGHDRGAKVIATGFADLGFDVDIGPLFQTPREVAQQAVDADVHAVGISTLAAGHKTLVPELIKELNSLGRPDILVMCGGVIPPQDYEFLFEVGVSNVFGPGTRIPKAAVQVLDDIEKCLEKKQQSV
In short: (§1)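 At 30 °C, reaction was started with thiokinase, MgCl₂, ADP and methylmalonyl-CoA. Final levels were cofactor 1 μM and (R)-methylmalonyl-CoA 2 mM. Enzyme was WT 0.01 μM, G717V 1 μM, other variants 0.1 μM. After 30 min, an aliquot went into 2.5 mM DTNB; CoA was taken from A412 (ε 14,150 M⁻¹ cm⁻¹).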

[1] = target: T2, MMUT (methylmalonyl-CoA mutase) (Homo sapiens, UniProt P22033); experiment: Coupled thiokinase/DTNB spectrophotometric MMUT activity assay; assay type: biochemical
T2 sequence (P22033 33-750): T1 sequence (P22033 33-750)
In short: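 In the coupled kinetic assay, succinyl-CoA was converted by thiokinase to CoA, which was detected spectrophotometrically with DTNB. C-terminally His-tagged MMUT was at 10 nM. Enzymatically made (R)-methylmalonyl-CoA was fixed at 4 mM. Adenosylated cofactor was varied per cofactor, from 0.031 μM at lowest to 12 μM at highest. K_M,app and k_cat come from ≥5 replicates over ≥2 independent experiments and two biological samples.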

[2] = target: T2, MMUT (methylmalonyl-CoA mutase); conditions: read-out: KM, app; previously reported value ref 57; cited from earlier work
[3] = target: T2, MMUT (methylmalonyl-CoA mutase); experiment: Cobamide equilibrium binding by quenching of intrinsic protein fluorescence; conditions: MMUT 0.2 μM, fluorescence quenching
In short: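 Fluorescence quenching used MMUT at 0.2 μM, from N-terminal His-tag (E. coli BL21(DE3)pLysS) and C-terminal His-tag preparations. Adenosylated cofactor was titrated at 0.19–2.5 μM or 0.23–2.5 μM, depending on cofactor class. Plate-reader excitation/emission was 282/340 nm. Kd came from a quadratic fit allowing for ligand depletion. Values were averaged over ≥5 technical replicates from ≥2 independent experiments.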

[4] = target: T2, MMUT (methylmalonyl-CoA mutase); conditions: cited from earlier work
[5] = tested on: MMUT variants G648D, V633G, G717V, P86L, Y100C, Y231N; experiment: Activity screen; assay type: biochemical, human; conditions: cobamide 1 μM, variants 0.1 μM (G717V 1 μM), 30 minutes
In short: as §1

- activity of WT MMUT with the cobamide (in words) (MMUT WT): active
- MMUT activity with the cobamide (in words) ([1]; coupled spectrophotometric assay): active
- Km ([1]; read-out: KM, app, methylmalonyl-CoA 4 mM, MMUT 10 nM): 0.04 ± 0.02 µM
- Kd [3]: 80 ± 30 nM
SMILES: C/C1=C2/[N-][C@H]([C@H](CC(N)=O)[C@@]2(C)CCC(=O)NC[C@@H](C)OP(=O)([O-])O[C@H]2[C@@H](O)[C@@H](n3cnc4cc(C)c(C)cc43)O[C@@H]2CO)[C@]2(C)N=C(/C(C)=C3N=C(/C=C4N=C1[C@@H](CCC(N)=O)C\4(C)C)[C@@H](CCC(N)=O)[C@]\3(C)CC(N)=O)[C@@H](CCC(N)=O)[C@]2(C)CC(N)=O.[CH2-][C@H]1O[C@@H](n2cnc3c(N)ncnc32)[C@H](O)[C@@H]1O.[Co] [AdoCbl, adenosylcobalamin, reference compound]
- Km [2]: 0.05 µM
- Kd ([4]; previous study of MMUT ref 49): 40 nM
- Kd ([4]; previous study of MMUT ref 50): 270 ± 110 nM
- activity of MMUT variants with the cobamide (in words) [5]: significantly reduced specific activity
